≈ marks a conversion by molar mass, not a printed value.
Columns and labels:
Format in all cases: functional
[1] = tested on: Mycobacterium kansasii; assay: Antimycobacterial activity against Mycobacterium kansasii My 6509/96 clinical isolate after 7 days by micromethod; settings: My 6509/96, 168 h
[2] = tested on: Mycobacterium tuberculosis; assay: Antimycobacterial activity against Mycobacterium tuberculosis My 331/88 after 21 days by micromethod; settings: My 331/88, 504 h
Method in brief: (§1)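 MIC by micromethod at 37 °C, read after 14 and 21 days. Inocula were M. tuberculosis My 331/88 at 10^-3 dilution and M. avium My 330/88 at 10^-5 dilution. Compounds added in DMSO across 1000, 500, 250, 125, 62.5, 32, 16, 8, 4, 2, 1 and 0.5; isoniazid standard in sterile water. MIC taken as the lowest concentration inhibiting growth.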

[3] = tested on: Mycobacterium avium; assay: Antimycobacterial activity against Mycobacterium avium My 330/88 after 14 days by micromethod; settings: My 330/88, 336 h
[4] = tested on: Mycobacterium avium; assay: Antimycobacterial activity against Mycobacterium avium My 330/88 after 21 days by micromethod; settings: My 330/88, 504 h
[5] = tested on: Mycobacterium kansasii; assay: Antimycobacterial activity against Mycobacterium kansasii My 235/80 after 21 days by micromethod; settings: My 235/80, 504 h
[6] = tested on: Mycobacterium kansasii; assay: Antimycobacterial activity against Mycobacterium kansasii My 6509/96 clinical isolate after 21 days by micromethod; settings: My 6509/96, 504 h
[7] = tested on: Mycobacterium kansasii; assay: Antimycobacterial activity against Mycobacterium kansasii My 235/80 after 7 days by micromethod; settings: My 235/80, 168 h
[8] = tested on: Mycobacterium kansasii; assay: Antimycobacterial activity against Mycobacterium kansasii My 235/80 after 14 days by micromethod; settings: My 235/80, 336 h
[9] = tested on: Mycobacterium kansasii; assay: Antimycobacterial activity against Mycobacterium kansasii My 6509/96 clinical isolate after 14 days by micromethod; settings: My 6509/96, 336 h
[10] = tested on: Mycobacterium tuberculosis; assay: Antimycobacterial activity against Mycobacterium tuberculosis My 331/88 after 14 days by micromethod; settings: My 331/88, 336 h; method in brief: as §1

Compound | MIC [1] | MIC [2] | MIC [3] | MIC [4] | MIC [5] | MIC [6] | MIC [7] | MIC [8] | MIC [9] | MIC [10]
COc1ccc(Cl)cc1C(=O)Nc1ccc(Cl)c(Cl)c1 | 62.5 µM (≈ 20.7 µg/mL) | 125 µM (≈ 41.3 µg/mL) | 250 µM (≈ 82.6 µg/mL) | 250 µM (≈ 82.6 µg/mL) | 250 µM (≈ 82.6 µg/mL) | 125 µM (≈ 41.3 µg/mL) | 62.5 µM (≈ 20.7 µg/mL) | 250 µM (≈ 82.6 µg/mL) | 125 µM (≈ 41.3 µg/mL) | 125 µM (≈ 41.3 µg/mL)
COc1cc(Cl)ccc1C(=O)Nc1cccc(C(F)(F)F)c1 | 125 µM (≈ 41.2 µg/mL) | 250 µM (≈ 82.4 µg/mL) | 125 µM (≈ 41.2 µg/mL) | 125 µM (≈ 41.2 µg/mL) | 250 µM (≈ 82.4 µg/mL) | 125 µM (≈ 41.2 µg/mL) | 125 µM (≈ 41.2 µg/mL) | 250 µM (≈ 82.4 µg/mL) | 125 µM (≈ 41.2 µg/mL) | 250 µM (≈ 82.4 µg/mL)
NNC(=O)c1ccncc1 [ISONIAZID] | 4 µM (≈ 0.549 µg/mL) | 0.5 µM (≈ 0.0686 µg/mL) | 200 µM (≈ 27.4 µg/mL) | 250 µM (≈ 34.3 µg/mL) | 250 µM (≈ 34.3 µg/mL) | 4 µM (≈ 0.549 µg/mL) | > 250 µM | 200 µM (≈ 27.4 µg/mL) | 4 µM (≈ 0.549 µg/mL) | 0.5 µM (≈ 0.0686 µg/mL)
COc1ccc(Cl)cc1C(=S)Nc1ccc(Cl)c(Cl)c1 | 62.5 µM (≈ 21.7 µg/mL) | 8 µM (≈ 2.77 µg/mL) | 32 µM (≈ 11.1 µg/mL) | 62.5 µM (≈ 21.7 µg/mL) | 62.5 µM (≈ 21.7 µg/mL) | 125 µM (≈ 43.3 µg/mL) | 32 µM (≈ 11.1 µg/mL) | 62.5 µM (≈ 21.7 µg/mL) | 125 µM (≈ 43.3 µg/mL) | 8 µM (≈ 2.77 µg/mL)
COc1cc(Cl)ccc1C(=S)Nc1ccc([N+](=O)[O-])cc1 | 16 µM (≈ 5.16 µg/mL) | 32 µM (≈ 10.3 µg/mL) | 16 µM (≈ 5.16 µg/mL) | 16 µM (≈ 5.16 µg/mL) | 32 µM (≈ 10.3 µg/mL) | 32 µM (≈ 10.3 µg/mL) | 16 µM (≈ 5.16 µg/mL) | 32 µM (≈ 10.3 µg/mL) | 16 µM (≈ 5.16 µg/mL) | 8 µM (≈ 2.58 µg/mL)
COc1ccc(Cl)cc1C(=S)Nc1cccc(Br)c1 | 32 µM (≈ 11.4 µg/mL) | 32 µM (≈ 11.4 µg/mL) | 32 µM (≈ 11.4 µg/mL) | 32 µM (≈ 11.4 µg/mL) | 32 µM (≈ 11.4 µg/mL) | 32 µM (≈ 11.4 µg/mL) | 16 µM (≈ 5.71 µg/mL) | 32 µM (≈ 11.4 µg/mL) | 32 µM (≈ 11.4 µg/mL) | 32 µM (≈ 11.4 µg/mL)
COc1ccc(Cl)cc1C(=S)Nc1ccc(C(F)(F)F)cc1 | 8 µM (≈ 2.77 µg/mL) | 16 µM (≈ 5.53 µg/mL) | 16 µM (≈ 5.53 µg/mL) | 16 µM (≈ 5.53 µg/mL) | 32 µM (≈ 11.1 µg/mL) | 16 µM (≈ 5.53 µg/mL) | 8 µM (≈ 2.77 µg/mL) | 16 µM (≈ 5.53 µg/mL) | 16 µM (≈ 5.53 µg/mL) | 16 µM (≈ 5.53 µg/mL)
COc1cc(Cl)ccc1C(=O)Nc1cccc(Cl)c1 | 62.5 µM (≈ 18.5 µg/mL) | 125 µM (≈ 37 µg/mL) | 8 µM (≈ 2.37 µg/mL) | 32 µM (≈ 9.48 µg/mL) | 32 µM (≈ 9.48 µg/mL) | 125 µM (≈ 37 µg/mL) | 8 µM (≈ 2.37 µg/mL) | 32 µM (≈ 9.48 µg/mL) | 62.5 µM (≈ 18.5 µg/mL) | 125 µM (≈ 37 µg/mL)
COc1cc(Cl)ccc1C(=O)Nc1cccc(Br)c1 | 125 µM (≈ 42.6 µg/mL) | 250 µM (≈ 85.2 µg/mL) | 125 µM (≈ 42.6 µg/mL) | 125 µM (≈ 42.6 µg/mL) | 125 µM (≈ 42.6 µg/mL) | 125 µM (≈ 42.6 µg/mL) | 125 µM (≈ 42.6 µg/mL) | 125 µM (≈ 42.6 µg/mL) | 125 µM (≈ 42.6 µg/mL) | 250 µM (≈ 85.2 µg/mL)
COc1ccc(Cl)cc1C(=O)Nc1cccc([N+](=O)[O-])c1 | 125 µM (≈ 38.3 µg/mL) | 125 µM (≈ 38.3 µg/mL) | 250 µM (≈ 76.7 µg/mL) | 250 µM (≈ 76.7 µg/mL) | 125 µM (≈ 38.3 µg/mL) | 125 µM (≈ 38.3 µg/mL) | 125 µM (≈ 38.3 µg/mL) | 125 µM (≈ 38.3 µg/mL) | 125 µM (≈ 38.3 µg/mL) | 125 µM (≈ 38.3 µg/mL)
COc1ccc(Cl)cc1C(=S)Nc1ccc(Br)cc1 | 16 µM (≈ 5.71 µg/mL) | 16 µM (≈ 5.71 µg/mL) | 16 µM (≈ 5.71 µg/mL) | 16 µM (≈ 5.71 µg/mL) | 250 µM (≈ 89.2 µg/mL) | 32 µM (≈ 11.4 µg/mL) | 62.5 µM (≈ 22.3 µg/mL) | 250 µM (≈ 89.2 µg/mL) | 32 µM (≈ 11.4 µg/mL) | 16 µM (≈ 5.71 µg/mL)
COc1ccc(Cl)cc1C(=O)Nc1ccc(Cl)cc1 | 62.5 µM (≈ 18.5 µg/mL) | 62.5 µM (≈ 18.5 µg/mL) | 62.5 µM (≈ 18.5 µg/mL) | 62.5 µM (≈ 18.5 µg/mL) | 250 µM (≈ 74 µg/mL) | 125 µM (≈ 37 µg/mL) | 62.5 µM (≈ 18.5 µg/mL) | 250 µM (≈ 74 µg/mL) | 125 µM (≈ 37 µg/mL) | 62.5 µM (≈ 18.5 µg/mL)
COc1cc(Cl)ccc1C(=O)Nc1cccc([N+](=O)[O-])c1 | 125 µM (≈ 38.3 µg/mL) | 125 µM (≈ 38.3 µg/mL) | 125 µM (≈ 38.3 µg/mL) | 125 µM (≈ 38.3 µg/mL) | 250 µM (≈ 76.7 µg/mL) | 125 µM (≈ 38.3 µg/mL) | 125 µM (≈ 38.3 µg/mL) | 250 µM (≈ 76.7 µg/mL) | 125 µM (≈ 38.3 µg/mL) | 125 µM (≈ 38.3 µg/mL)
COc1ccc(Cl)cc1C(=S)Nc1ccc([N+](=O)[O-])cc1 | 125 µM (≈ 40.3 µg/mL) | 32 µM (≈ 10.3 µg/mL) | 250 µM (≈ 80.7 µg/mL) | 250 µM (≈ 80.7 µg/mL) | 250 µM (≈ 80.7 µg/mL) | 250 µM (≈ 80.7 µg/mL) | 125 µM (≈ 40.3 µg/mL) | 250 µM (≈ 80.7 µg/mL) | 250 µM (≈ 80.7 µg/mL) | 32 µM (≈ 10.3 µg/mL)

Source: ChEMBL document CHEMBL2086318, “Synthesis and in vitro antimycobacterial activity of 2-methoxybenzanilides and their thioxo analogues” (Eur J Med Chem, 2012)
